Consider one compound from ChEMBL document CHEMBL4052819 (2017).

≈ marks a conversion by molar mass, not a printed value. Calls of active or inactive are those of the source. The rule behind the calls is not given here. Non-standard residues stand in square brackets, D forms with d. Residues, ends and D or L forms follow the SMILES beside them. Cha = N[C@@H](CC1CCCCC1)C(=O)O; Dab = NCC[C@H](N)C(=O)O

One may read the MIC as the lowest concentration that inhibits growth of the organism.

Common to all, as to assay type: functional
Assay [1] deals with Pseudomonas aeruginosa. The assay can be described thus: Bactericidal activity against Pseudomonas aeruginosa ATCC 27853. To be noted: read-out: MBC99.9. The method in brief:
(§1)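 MBC from MIC plates at end point: 50 μL from each well with no visible growth plated on tryptic soy agar and counted. MBC taken as lowest concentration giving ≥99.9% fall in viable count relative to initial inoculum. Three independent experiments, one replicate each.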

For assay [2], the system named is Pseudomonas aeruginosa. The assay can be described thus: Bactericidal activity against Pseudomonas aeruginosa ATCC 27853 at 16 ug/ml after 60 mins in presence of LPS. The method in brief: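 P. aeruginosa at ~10^6 CFU/mL in TSB with E. coli O111:B4 LPS (final 10, 25, 50 or 100 μg/mL), then compound at final 16 μg/mL. Incubated 37 °C, 200 rpm, 60 min; survivors counted on TSA. Three independent experiments, one replicate each.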

The subject of assay [3] is Staphylococcus aureus. Briefly: Antibacterial activity against methicillin-resistant Staphylococcus aureus LAC.
Assay [4] relates to Staphylococcus aureus. The assay can be described thus: Antibacterial activity against Staphylococcus aureus ATCC 29213 after 18 to 20 hrs by broth microdilution method. A digest of the protocol: (§2)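 Broth microdilution in tryptic soy broth: 2-fold dilutions mixed 1:1 with ~1.5 × 10^5 CFU/mL inoculum, final 0.5–32 μg/mL; 37 °C, 18–20 h. MIC taken as lowest concentration giving no visible growth. At least three independent experiments, one replicate each.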
Background: Dilution methods test growth across graded concentrations, often in twofold steps.

Assay [5] concerns Staphylococcus aureus. Briefly: Bactericidal activity against Staphylococcus aureus ATCC 29213. To be noted: read-out: MBC99.9. A digest of the protocol:
as §1

Assay [6] has as its system Enterococcus faecium. Briefly: Bactericidal activity against Enterococcus faecium ATCC 19434. To be noted: read-out: MBC99.9. A digest of the protocol:
as §1

Assay [7] has as its system Escherichia coli. The assay can be described thus: Antibacterial activity against Escherichia coli ATCC 25922 in presence of 100% serum after 12 hrs by broth microdilution method. Particulars: ATCC 25922, 12 h. A digest of the protocol: (§3)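 Serum stability: compound added to 100% human serum at final 64 μg/mL, held at 37 °C, sampled at 0, 6, 12 and 24 h. […] Residual activity compared with untreated control.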

Assay [8] concerns Escherichia coli. Briefly: Antibacterial activity against Escherichia coli ATCC 25922 in presence of 100% serum after 6 hrs by broth microdilution method. Particulars: ATCC 25922, 6 h. A digest of the protocol: as §3
For assay [9], the system named is Escherichia coli. Briefly: Antibacterial activity against Escherichia coli ATCC 25922 after 18 to 20 hrs in presence of 95% serum by broth microdilution method. The method in brief:
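Same microdilution with human serum as medium: compound 2-fold diluted in 100% serum, mixed 1:1 with 90% serum holding ~1.5 × 10^5 CFU/mL, giving 95% serum and final 0.5–64 μg/mL. MIC read as no visible growth after incubation as for the broth test.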

Assay [10] relates to Staphylococcus aureus. The assay can be described thus: Antibacterial activity against methicillin-resistant Staphylococcus aureus ATCC 43300 after 18 to 20 hrs by broth microdilution method. The method in brief:
(§4)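 Broth microdilution in tryptic soy broth: 2-fold dilutions mixed 1:1 with ~1.5 × 10^5 CFU/mL bacterial suspension in TSB, final 0.5–32 μg/mL, 37 °C for 18–20 h. MIC = lowest concentration with no visible growth. At least three independent experiments, one replicate each.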

For assay [11], the system named is Pseudomonas aeruginosa. Briefly: Bactericidal activity against Pseudomonas aeruginosa ATCC 27853 at 32 ug/ml after 2 hrs by time-kill assay relative to control. The method in brief: (§5)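 Time-kill at 8, 16 and 32 μg/mL; survivors counted on tryptic soy agar at 0, 2, 4, 6 and 24 h. Three independent experiments, one replicate each.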
Assay [12] has as its system Enterococcus faecium. Briefly: Antibacterial activity against Enterococcus faecium ATCC 19434 after 18 to 20 hrs by broth microdilution method. A digest of the protocol:
as §2

Assay [13] concerns Pseudomonas aeruginosa. The assay can be described thus: Bactericidal activity against Pseudomonas aeruginosa ATCC 27853 at 16 ug/ml after 2 hrs by time-kill assay relative to control. A digest of the protocol: as §5
The test system of assay [14] is Pseudomonas aeruginosa. Briefly: Bactericidal activity against Pseudomonas aeruginosa ATCC 27853 at 8 ug/ml after 2 hrs by time-kill assay relative to control. A digest of the protocol:
as §5

Assay [15] concerns Staphylococcus aureus. Briefly: Bactericidal activity against methicillin-resistant Staphylococcus aureus ATCC 43300. To be noted: read-out: MBC99.9. The method in brief: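 MBC taken at the end of the MIC test: 50 μL from each well without visible growth plated on tryptic soy agar. MBC = lowest concentration giving ≥99.9% reduction in viable cells relative to the initial inoculum. Three independent experiments, one replicate each.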

Assay [16] concerns Acinetobacter baumannii. Briefly: Antibacterial activity against carbapenem-resistant Acinetobacter baumannii clinical isolate expressing beta-lactamase OXA-23, 24/40 after 18 to 20 hrs by broth microdilution method. A digest of the protocol:
as §4

In assay [17] the test system is Enterobacter cloacae. The assay can be described thus: Antibacterial activity against carbapenem-resistant Enterobacter cloacae clinical isolate expressing beta-lactamase KPC-3, TEM1 after 18 to 20 hrs by broth microdilution method. A digest of the protocol:
as §4

In assay [18] the test system is Staphylococcus aureus. Briefly: Bactericidal activity against Staphylococcus aureus ATCC 29213 at 16 ug/ml after 4 hrs by time-kill assay relative to control. A digest of the protocol: as §5

With `CC(C)C[C@H](NC(=O)[C@@H](Cc1ccccc1)NC(=O)[C@H](CCN)NC(=O)[C@H](Cc1ccccc1)NC(=O)[C@H](CCN)NC(=O)[C@@H](N)CC1CCCCC1)C(=O)N[C@@H](CCN)C(=O)N[C@H](CC(C)C)C(=O)N[C@@H](Cc1ccccc1)C(=O)N[C@@H](CO)C(N)=O` (H-[Cha][Dab]F[Dab][dF]L[Dab][dL]FS-NH2), the MBC in [1] was 2 to 4 µg/mL (≈ 1.63 to 3.26 µM); in assay [5], 8 µg/mL (≈ 6.53 µM); in assay [6], 16 µg/mL (≈ 13.1 µM); in [15] it was 8 µg/mL (≈ 6.53 µM). Further, the result in assay [2] was inactive. Besides, the MIC in [3] is 8 µg/mL (≈ 6.53 µM); in assay [4], 2 to 4 µg/mL (≈ 1.63 to 3.26 µM); in assay [7], 4 to 8 µg/mL; in [8], 4 to 8 µg/mL; in [9], 8 µg/mL; in [10] it was 4 µg/mL (≈ 3.26 µM). The values for the MIC in assay [12], in [16] and in assay [17] were 8 µg/mL (≈ 6.53 µM), 0.5 µg/mL (≈ 0.408 µM) and 0.5 µg/mL (≈ 0.408 µM), respectively. Besides, the Activity worked out at 5.1 deltalog10CFU/ml in [11], 3.7 deltalog10CFU/ml in assay [13], 2.2 deltalog10CFU/ml in assay [14] and 3.1 deltalog10CFU/ml in [18].
